# Data reported in ChEMBL document CHEMBL4024774 (J Med Chem, 2017).
# The source made the active and inactive calls. The calls are words filed in the database; no cut-off is given here.
# Assays:
# [1] = target: Sodium-dependent dopamine transporter (Rattus norvegicus, UniProt P23977); assay: Displacement of [3H]WIN35428 from Sprague-Dawley rat brain DAT after 120 mins by liquid scintillation counting method
# Procedure, shortened: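 Rat striatal membranes (male Sprague-Dawley) in sucrose phosphate buffer pH 7.4. […] Terminated by filtration on GF/B filters presoaked in 0.05% PEI, then scintillation counting.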
# [2] = Inhibition of […] uptake at human DAT […] mutant expressed in African green monkey COS7 cells after 90 mins; type: cell-based
# Procedure, shortened: (§1)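 Whole COS7 cells transiently expressing human DAT WT or the Y156F mutant, washed in ice-cold uptake buffer. Incubated with [³H]WIN 35,428 and inhibitor (1 nM–1 mM, 12 concentrations) at 5 °C to equilibrium (>90 min). Triplicates. Ki from IC50 by nonlinear regression and Cheng–Prusoff. Ratio is Y156F Ki over WT Ki.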
# [3] = target: T1, Sodium-dependent dopamine transporter (Homo sapiens, UniProt Q01959); assay: Inhibition of [3H]DA uptake at wild type human DAT expressed in African green monkey COS7 cells after 5 mins by beta scintillation counting method; type: cell-based
# T1 sequence (Q01959 whole entry): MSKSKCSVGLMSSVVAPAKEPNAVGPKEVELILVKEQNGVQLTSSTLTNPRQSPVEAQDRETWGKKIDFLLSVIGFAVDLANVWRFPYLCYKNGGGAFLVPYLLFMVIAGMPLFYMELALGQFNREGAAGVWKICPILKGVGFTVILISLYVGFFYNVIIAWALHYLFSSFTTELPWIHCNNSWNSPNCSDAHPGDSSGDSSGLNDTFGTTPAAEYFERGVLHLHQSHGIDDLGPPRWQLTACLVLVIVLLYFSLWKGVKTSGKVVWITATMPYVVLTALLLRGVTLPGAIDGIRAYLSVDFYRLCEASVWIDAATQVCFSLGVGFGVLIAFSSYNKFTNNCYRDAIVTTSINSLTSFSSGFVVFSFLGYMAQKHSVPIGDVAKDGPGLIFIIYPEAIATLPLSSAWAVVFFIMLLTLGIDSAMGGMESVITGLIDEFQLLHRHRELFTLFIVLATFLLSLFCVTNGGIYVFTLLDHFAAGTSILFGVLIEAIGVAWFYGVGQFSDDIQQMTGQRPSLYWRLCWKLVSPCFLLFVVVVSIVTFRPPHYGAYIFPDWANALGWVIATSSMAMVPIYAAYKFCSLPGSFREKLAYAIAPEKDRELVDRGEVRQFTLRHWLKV
# Procedure, shortened: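 COS7 cells transiently transfected with synthetic human DAT and assayed 2 days later. Preincubated with inhibitor (1 nM–1 mM, 12 concentrations) in HEPES uptake buffer pH 7.4 containing ascorbate and a COMT inhibitor. 6–10 nM [³H]DA added for 5 min at rt. Nonspecific uptake with 1 μM nomifensine. Cells lysed in SDS and scintillation counted. Run in triplicate. Ki from IC50 by Cheng–Prusoff.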
# Homo sapiens = species on record: Homo sapiens; assay: Selectivity ratio of Ki for human DAT […] mutant expressed in African green monkey COS7 cells to Ki for wild type human DAT expressed in African green monkey COS7 cells; type: cell-based; procedure, shortened: as §1
# [4] = target: Sodium-dependent serotonin transporter (Rattus norvegicus, UniProt P31652); assay: Displacement of [3H]citalopram from Sprague-Dawley rat brain SERT after 60 mins by liquid scintillation counting method
# Sodium-dependent serotonin transporter, sequence (P31652 whole entry): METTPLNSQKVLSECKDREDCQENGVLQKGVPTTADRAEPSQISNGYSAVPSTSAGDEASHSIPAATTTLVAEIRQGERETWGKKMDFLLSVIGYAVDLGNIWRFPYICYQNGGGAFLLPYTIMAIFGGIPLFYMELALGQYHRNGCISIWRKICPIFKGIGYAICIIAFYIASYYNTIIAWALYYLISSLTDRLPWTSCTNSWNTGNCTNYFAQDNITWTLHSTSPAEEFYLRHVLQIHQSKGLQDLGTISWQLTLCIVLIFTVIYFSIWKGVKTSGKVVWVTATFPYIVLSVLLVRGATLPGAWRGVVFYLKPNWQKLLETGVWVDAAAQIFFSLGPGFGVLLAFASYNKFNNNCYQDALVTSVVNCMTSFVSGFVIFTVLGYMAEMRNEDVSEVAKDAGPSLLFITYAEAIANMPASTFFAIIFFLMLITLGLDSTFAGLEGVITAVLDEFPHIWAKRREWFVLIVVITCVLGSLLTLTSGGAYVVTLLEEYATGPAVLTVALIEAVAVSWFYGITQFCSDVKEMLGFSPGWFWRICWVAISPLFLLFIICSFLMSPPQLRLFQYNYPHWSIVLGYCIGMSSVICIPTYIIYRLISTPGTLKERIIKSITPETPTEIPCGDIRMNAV
# Procedure, shortened: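 Male Sprague-Dawley rat brain stem membranes in 50 mM Tris with 120 mM NaCl and 5 mM KCl, pH 7.4. […] Nonspecific binding with 10 μM fluoxetine. Filtered on GF/B filters presoaked in 0.3% PEI, scintillation counted.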
# [5] = Displacement of [3H]nisoxetine from Sprague-Dawley rat brain NET after 180 mins by liquid scintillation counting method
# Procedure, shortened: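 Frontal cortex membranes from male Sprague-Dawley rats in 50 mM Tris, 120 mM NaCl, 5 mM KCl, pH 7.4. […] Nonspecific binding with 1 μM desipramine. Methanol level held constant across tubes. Filtered on GF/B filters in 0.05% PEI.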
# [6] = target: T1, Sodium-dependent dopamine transporter; assay: Inhibition of […] uptake at wild type human DAT expressed in African green monkey COS7 cells after 90 mins; type: cell-based; procedure, shortened: as §1
# [7] = target: Voltage-gated inwardly rectifying potassium channel KCNH2 (Homo sapiens, UniProt Q12809); assay: Displacement of [3H]Dofetilide from human ERG expressed in HEK cells after 180 mins by scintillation counting method; type: cell-based
# Voltage-gated inwardly rectifying potassium channel KCNH2, sequence (Q12809 whole entry): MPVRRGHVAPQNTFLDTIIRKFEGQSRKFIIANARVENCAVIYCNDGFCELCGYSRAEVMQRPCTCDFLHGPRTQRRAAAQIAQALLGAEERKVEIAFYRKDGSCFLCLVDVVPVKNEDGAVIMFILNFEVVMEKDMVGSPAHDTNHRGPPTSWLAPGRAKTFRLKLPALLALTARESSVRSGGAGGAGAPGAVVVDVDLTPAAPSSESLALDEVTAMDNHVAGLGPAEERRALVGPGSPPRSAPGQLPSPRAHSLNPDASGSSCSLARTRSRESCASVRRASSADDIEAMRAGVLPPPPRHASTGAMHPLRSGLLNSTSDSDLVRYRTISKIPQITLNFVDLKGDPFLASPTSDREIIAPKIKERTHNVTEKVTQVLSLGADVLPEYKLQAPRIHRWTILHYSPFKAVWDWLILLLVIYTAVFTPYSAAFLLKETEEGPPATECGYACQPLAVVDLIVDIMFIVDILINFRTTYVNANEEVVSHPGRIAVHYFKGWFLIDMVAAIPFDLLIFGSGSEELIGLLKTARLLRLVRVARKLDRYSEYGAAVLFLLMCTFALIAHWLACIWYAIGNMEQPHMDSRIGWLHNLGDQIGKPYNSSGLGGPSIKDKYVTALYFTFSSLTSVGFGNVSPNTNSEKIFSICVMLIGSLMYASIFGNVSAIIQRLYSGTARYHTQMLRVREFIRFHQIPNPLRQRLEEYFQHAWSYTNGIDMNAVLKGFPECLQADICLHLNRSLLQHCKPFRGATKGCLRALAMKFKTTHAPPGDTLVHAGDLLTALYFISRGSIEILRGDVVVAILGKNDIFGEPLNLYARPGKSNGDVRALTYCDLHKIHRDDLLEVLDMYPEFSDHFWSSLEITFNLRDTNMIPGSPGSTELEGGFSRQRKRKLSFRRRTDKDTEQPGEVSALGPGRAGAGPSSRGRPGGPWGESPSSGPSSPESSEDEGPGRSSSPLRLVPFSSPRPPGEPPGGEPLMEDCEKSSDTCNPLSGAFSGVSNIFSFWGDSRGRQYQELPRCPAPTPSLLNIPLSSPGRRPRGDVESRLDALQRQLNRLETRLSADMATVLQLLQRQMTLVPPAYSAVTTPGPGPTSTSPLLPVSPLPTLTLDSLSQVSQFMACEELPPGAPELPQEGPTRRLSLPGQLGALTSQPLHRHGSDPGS
# [8] = Selectivity ratio of IC50 for human ERG expressed in HEK cells to Ki for Sprague-Dawley rat brain DAT; type: cell-based
# Mus musculus [9] = assay: Decrease in locomotory activity in Swiss Webster mouse at 3 to 30 mg/kg, ip after 1 hr relative to control; type: functional, organism-based
# Procedure, shortened: (§2)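 Male Swiss Webster mice, ambulatory activity counted in 40 cm³ clear acrylic chambers over a 1 h session with no prior habituation. Drug given i.p. at 1 mL/kg immediately before the session. 6 mice per dose, each used once. Analysed by ANOVA then Dunnett's test against vehicle.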
# Liver = assay: Metabolic stability in mouse liver microsomes assessed as parent compound remaining at 10 uM after 1 hr in presence of NADPH by LC/MS/MS analysis; type: ADME, microsome
# Procedure, shortened: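 Mouse liver microsomes at 0.5 mg/mL with test compound at 10 μM final, in 100 mM potassium phosphate pH 7.4 with an NADPH regenerating system (1.3 mM NADPH). Reaction started by adding microsomes. Controls run without cofactor. Parent remaining measured by LC/MS/MS on a C18 column with formic acid/acetonitrile gradient. Triplicate.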
# Mus musculus [10] = assay: Effect on execution of behavioral task in Swiss Webster mouse assessed as overall group response rate at 0.3 to 30 mg/kg, ip relative to control; type: organism-based; settings: in vivo
# Procedure, shortened: (§3)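 Testing began after ≥85% correct responding on 4 consecutive sessions. Test drug given i.p. at 0.1–30 mg/kg, 5 or 30 min before the session, with 10 consecutive responses on either lever reinforced. ED50 taken from a linear fit. Response rate expressed as % of saline. 6 mice.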
# Mus musculus [11] = assay: Effect on discriminating cocaine from saline in Swiss Webster mouse assessed as cocaine lever response at 0.3 to 30 mg/kg, ip administered 5 to 30 mins prior to training session relative to control; type: functional; procedure, shortened: as §3
# Mus musculus [12] = assay: Decrease in locomotory activity in Swiss Webster mouse at 56 mg/kg, ip after 1 hr relative to control; type: functional; set-up: scale not given: the % may be the effect or the level left; procedure, shortened: as §2
# Sodium-dependent dopamine transporter (Rattus norvegicus, UniProt P23977), sequence (P23977 whole entry): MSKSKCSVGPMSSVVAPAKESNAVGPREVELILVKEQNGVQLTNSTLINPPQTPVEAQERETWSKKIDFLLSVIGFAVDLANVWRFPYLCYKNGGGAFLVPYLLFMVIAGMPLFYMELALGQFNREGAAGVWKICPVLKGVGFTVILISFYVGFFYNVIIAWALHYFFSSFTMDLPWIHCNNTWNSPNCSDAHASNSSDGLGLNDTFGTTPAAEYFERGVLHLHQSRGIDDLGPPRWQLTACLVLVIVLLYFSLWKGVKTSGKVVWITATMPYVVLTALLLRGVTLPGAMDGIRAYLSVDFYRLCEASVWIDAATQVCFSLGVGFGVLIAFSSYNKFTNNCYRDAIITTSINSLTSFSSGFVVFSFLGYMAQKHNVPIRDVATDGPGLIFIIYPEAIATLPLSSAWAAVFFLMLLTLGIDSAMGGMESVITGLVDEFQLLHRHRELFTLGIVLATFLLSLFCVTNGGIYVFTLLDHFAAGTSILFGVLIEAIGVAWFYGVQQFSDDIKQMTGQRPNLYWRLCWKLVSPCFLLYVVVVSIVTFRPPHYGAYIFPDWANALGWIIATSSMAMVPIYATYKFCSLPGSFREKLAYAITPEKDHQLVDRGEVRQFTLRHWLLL
compound,measurement,setting,value
CCOC(=O)[C@@H]1C2CCC(C[C@@H]1OC(c1ccc(F)cc1)c1ccc(F)cc1)N2C[C@H](N)C(C)C (mixture of isomers),Ki,[1],53.8 nM
same,Ki,[2],1560 nM
same,Ki,[3],1050 nM
same,Ratio Ki,Homo sapiens,7.1
same,Ki,[4],1370 nM
same,Ki,[5],4470 nM
same,Ki,[6],221 nM
Cc1ccc(C2CC3CCC(C2c2cc(-c4ccc(Cl)cc4)no2)N3C)cc1 (stereo unspecified),Ki,[1],8.55 nM
same,Ki,[2],242 nM
same,Ki,[3],9.7 nM
same,Ratio Ki,Homo sapiens,9
same,Ki,[4],29100 nM
same,Ki,[5],887 nM
same,Ki,[6],27 nM
Fc1ccc(C(OC2CC3CCC(C2)N3CCN2CCCCC2)c2ccc(F)cc2)cc1 (stereo unspecified),Ki,[1],13.2 nM
same,Ki,[4],1460 nM
same,Ki,[5],370 nM
CN1C2CCC1[C@@H](c1cc(-c3ccccc3)no1)[C@@H](OC(c1ccc(F)cc1)c1ccc(F)cc1)C2 (mixture of isomers),Ki,[1],60.8 nM
same,Ki,[2],3490 nM
same,Ki,[3],1300 nM
same,Ratio Ki,Homo sapiens,2.4
same,Ki,[4],3830 nM
same,Ki,[5],1100 nM
same,Ki,[6],1480 nM
Fc1ccc(C(OC2CC3CCC(C2)N3CC2CC2)c2ccc(F)cc2)cc1 (stereo unspecified),Ki,[1],24.6 nM
same,IC50,[7],3960 nM
same,Ki,[4],1420 nM
same,Ki,[5],1640 nM
same,Selectivity ratio,[8],161
CN1C2CCC1[C@@H](c1cc(-c3ccc(F)cc3)no1)[C@@H](OC(c1ccc(F)cc1)c1ccc(F)cc1)C2 (mixture of isomers),Ki,[1],69.2 nM
same,Ki,[4],2990 nM
same,Ki,[5],1640 nM
CC(C)[C@@H](N)CN1C2CCC1CC(OC(c1ccc(F)cc1)c1ccc(F)cc1)C2 (stereo partly specified),Ki,[1],13.2 nM
same,Ki,[2],307 nM
same,Ki,[3],133 nM
same,Ratio Ki,Homo sapiens,3.8
same,Ki,[4],3870 nM
same,Ki,[5],2130 nM
same,Selectivity ratio,[8],345
same,Ki,[6],81 nM
CN1C2CCC1[C@@H](c1cc(-c3ccc(Cl)cc3)no1)[C@@H](OC(c1ccc(F)cc1)c1ccc(F)cc1)C2 (mixture of isomers),Ki,[1],66.6 nM
same,Ki,[4],756 nM
same,Ki,[5],1580 nM
CCOC(=O)[C@@H]1C2CCC(C[C@@H]1OC(c1ccc(F)cc1)c1ccc(F)cc1)N2CCc1c[nH]c2ccccc12 (mixture of isomers),Ki,[1],26.1 nM
same,Ki,[2],1080 nM
same,Ki,[3],944 nM
same,Ki,[4],746 nM
same,Ki,[5],1450 nM
same,Ki,[6],147 nM
Fc1ccc(C(NC2CC3CCC(C2)N3CCN2CCCCC2)c2ccc(F)cc2)cc1 (stereo unspecified),Ki,[1],10.6 nM
same,Ki,[4],3780 nM
same,Ki,[5],612 nM
CN(C)CCN1C2CCC1CC(OC(c1ccc(F)cc1)c1ccc(F)cc1)C2 (stereo unspecified),Activity,Mus musculus [9],Active
same,Ki,[1],12 nM
same,Ki,[2],63 nM
same,Ki,[3],47 nM
same,Stability,Liver,88%
same,Activity,Mus musculus [10],< 50%
same,Ratio Ki,Homo sapiens,6.3
same,IC50,[7],8230 nM
same,Ki,[4],3150 nM
same,Ki,[5],933 nM
same,Activity,Mus musculus [11],23%
same,Selectivity ratio,[8],686
same,Ki,[6],10 nM
same,Activity,Mus musculus [12],14%
